Columns and labels:
[1] = Displacement of [3H]-DTG from sigma 2 receptor in rat liver after 120 mins by scintillation counting analysis
Method in brief: (§1)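 Rat liver homogenate (150 µg) incubated 120 min at room temperature with 3 nM [³H]-DTG in 50 mM Tris-HCl pH 8.0. (+)-Pentazocine 100 nM masked S1R; haloperidol 10 µM defined nonspecific binding. Ki by Cheng–Prusoff from IC50.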

[2] = biological target: Sigma non-opioid intracellular receptor 1 (Cavia porcellus, UniProt Q60492); experiment: Displacement of [3H]-pentazocine from sigma 1 receptor in guinea pig brain cortical membrane after 120 mins by scintillation counting analysis; assay type: cell membranes
Sigma non-opioid intracellular receptor 1 (Cavia porcellus, UniProt Q60492), sequence (Q60492 whole entry): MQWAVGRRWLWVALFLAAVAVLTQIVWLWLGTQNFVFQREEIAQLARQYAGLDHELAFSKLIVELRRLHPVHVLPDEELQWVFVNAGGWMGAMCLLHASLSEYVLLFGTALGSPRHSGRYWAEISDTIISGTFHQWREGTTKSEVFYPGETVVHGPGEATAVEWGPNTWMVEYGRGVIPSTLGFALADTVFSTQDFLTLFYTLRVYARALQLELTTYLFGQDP
Method in brief: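 Nonspecific binding defined with unlabeled (+)-pentazocine. Filtration, then scintillation counting. IC50 by nonlinear regression, converted to Ki by Cheng–Prusoff.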

[3] = Displacement of [3H]-DTG from sigma 2 receptor in Sprague-Dawley rat liver membranes after 120 mins by scintillation counting analysis; assay type: cell membranes, Membrane; method in brief: as §1
[4] = Displacement of [3H]DTG from sigma 2 receptor in rat brain homogenates without cerebellum; assay type: tissue-based
[5] = Cytotoxicity against human Paca3 cells assessed as decrease in cell viability using complete medium after 24 hrs by MTS assay; assay type: functional, cell-based; details: Paca3, 24 h
Method in brief: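 Cells in exponential growth, 3×10^3 per well, in medium with 10% FCS. Capan-2, PaCa3, MDA-MB 231, SUM 159 and PC3 were grown in DMEM/Ham's F12 with glutamine 2 mM and insulin 10 µg/ml. U87 was grown in EMEM and LNCaP in RPMI, each with glutamine. Compound 0.1–100 µM, continuous exposure (24 h; 48 h for the 48 h lines). MTS, OD 490 nm. IC50 read graphically. Three independent experiments in octuplicate.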

[6] = Cytotoxicity against human Paca3 cells assessed as decrease in cell viability under starvation condition after 24 hrs by MTS assay; assay type: functional, cell-based; details: Paca3, 24 h
Method in brief: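 Cells starved 24 h in low-glucose medium without FCS, then treated 24 h with compound in serum-free conditions. MTS read-out, OD 490 nm, expressed as percent of untreated control. IC50 read graphically from the dose-response plot. Three independent experiments in octuplicate.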

[7] = Antiproliferative activity against human CFPAC cells after 24 hrs; assay type: functional, cell-based
[8] = Antiproliferative activity against human BxPC3 cells after 24 hrs; assay type: functional, cell-based; details: BXPC-3, 24 h
[9] = Antiproliferative activity against human PANC1 cells after 24 hrs; assay type: functional, cell-based; details: PANC-1, 24 h
[10] = Antiproliferative activity against mouse Panc02 cells after 24 hrs; assay type: functional, cell-based; details: Panc02, 24 h
[11] = Antiproliferative activity against human AsPC1 cells after 24 hrs; assay type: functional, cell-based; details: ASPC1, 24 h
[12] = Antiproliferative activity against human MIAPaCa2 cells after 24 hrs; assay type: functional, cell-based; details: MIA PaCa-2, 24 h
[13] = Displacement of [3H]-DTG from sigma 2 receptor in rat liver membranes after 120 mins by scintillation counting analysis; assay type: cell membranes, Membrane
Method in brief: (§2)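 Rat liver homogenate (150 µg) was incubated 120 min at room temperature with 3 nM [3H]-DTG in 50 mM Tris-HCl pH 8.0, with test compound at 10^-10 to 10^-5 M (final). 100 nM (+)-pentazocine masked S1R and 10 µM haloperidol defined nonspecific binding. Filtration and scintillation counting were used. Ki came from regression IC50 via Cheng-Prusoff.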

[14] = Binding affinity to sigma 2 receptor (unknown origin); method in brief: as §2
[15] = biological target: Sigma non-opioid intracellular receptor 1 (Homo sapiens, UniProt Q99720); experiment: Binding affinity to sigma 1 receptor (unknown origin)
Sigma non-opioid intracellular receptor 1 (Homo sapiens, UniProt Q99720), sequence (Q99720 whole entry): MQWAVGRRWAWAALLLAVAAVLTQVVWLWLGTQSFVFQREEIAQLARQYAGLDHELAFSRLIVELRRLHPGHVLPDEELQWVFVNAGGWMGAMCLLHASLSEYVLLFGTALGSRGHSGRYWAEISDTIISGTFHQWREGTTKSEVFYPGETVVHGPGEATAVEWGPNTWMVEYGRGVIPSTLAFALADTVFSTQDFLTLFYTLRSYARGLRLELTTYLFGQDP

Compound | Ki [1] [µM] | Ki [2] [µM] | further results
CC(O)(CCN1CCC(Cc2ccccc2)CC1)c1ccc2cc(O)ccc2c1 (racemic) | 0.118 | 0.027 | 
CC(O)(CCN1CCC(Cc2ccccc2)CC1)c1ccc2ccccc2c1 (single isomer, unassigned; (+)) | 0.081 | 0.01 | 
CC(CCN1CCC(Cc2ccccc2)CC1)c1ccc2cc(O)ccc2c1 (single isomer, unassigned; (-)) | 0.105 | 0.013 | 
CC(CCN1CCC(Cc2ccccc2)CC1)c1ccc2ccccc2c1 (single isomer, unassigned; (+)) | 0.026 | 0.006 | 
C[C@@H]1CN(CCCn2c3ccccc3c3ccccc32)C[C@H](C)N1 [RIMCAZOLE] |  |  | Ki [3]: 0.302 µM
CC(O)(CCN1CCC(Cc2ccccc2)CC1)c1ccccc1 (racemic) | 0.057 | 0.0098 | 
Fc1ccc(-n2cc(CCCCN3CCC4(CC3)OCc3ccccc34)c3ccccc32)cc1 [SIRAMESINE] |  |  | Ki [4]: 0.00012 µM; IC50 [5]: 45.4 µM; IC50 [6]: 6 µM
CC(CCN1CCC(Cc2ccccc2)CC1)c1ccc2cc(O)ccc2c1 (stereo in doubt; 12) | 0.314 | 0.059 | 
COc1ccc(C)cc1NC(=O)OC1CC2CCCC(C1)N2Cc1ccc(N(C)C)cc1 (stereo not given) |  |  | IC50 [7]: ≤ 100 µM; IC50 [8]: ≤ 100 µM; IC50 [9]: ≤ 100 µM; IC50 [10]: ≤ 100 µM; IC50 [11]: ≤ 100 µM; IC50 [12]: ≤ 100 µM
CC(CCN1CCC(Cc2ccccc2)CC1)c1ccc2ccccc2c1 (racemic) | 0.144 | 0.0056 | 
COc1ccc(C)cc1NC(=O)OC1CC2CCCC(C1)N2CCCCCCN (stereo not given) |  |  | IC50 [7]: ≤ 100 µM; IC50 [8]: ≤ 100 µM; IC50 [9]: ≤ 100 µM; IC50 [10]: ≤ 100 µM; IC50 [11]: ≤ 100 µM; IC50 [12]: ≤ 100 µM
CC(CCN1CCC(Cc2ccccc2)CC1)c1ccccc1 (single isomer, unassigned; (+)) | 0.0089 | 0.0029 | 
O[C@@H](CN1C2CCC1CC(c1ccccc1)C2)c1cccc(Br)c1 (stereo not given in full) |  |  | IC50 [7]: ≤ 100 µM; Ki [13]: 0.0123 µM; IC50 [8]: ≤ 100 µM; IC50 [9]: ≤ 100 µM; IC50 [10]: ≤ 100 µM; IC50 [11]: ≤ 100 µM; IC50 [12]: ≤ 100 µM
CC(O)(CCN1CCC(Cc2ccccc2)CC1)c1ccccc1 (stereo in doubt; 2b) | 0.24 | 0.04 | 
CC(O)(CCN1CCC(Cc2ccccc2)CC1)c1ccccc1 (stereo in doubt; 2a) | 0.339 | 0.027 | 
CC(CCN1CCC(Cc2ccccc2)CC1)c1ccccc1 (racemic) | 0.0065 | 0.0021 | 
CC(O)(CCN1CCC(Cc2ccccc2)CC1)c1ccc2ccccc2c1 (stereo in doubt; 1b) | 0.079 | 0.011 | 
CC(O)(CCN1CCC(Cc2ccccc2)CC1)c1ccc2ccccc2c1 (racemic) | 0.0625 | 0.0069 | 
C/C(=C\CN1CCC(Cc2ccccc2)CC1)c1ccccc1 | 0.047 | 0.0007 | 
CC(CCN1CCC(Cc2ccccc2)CC1)c1ccc2ccccc2c1 (single isomer, unassigned; (-)) | 0.098 | 0.0069 | 
CC(CCN1CCC(Cc2ccccc2)CC1)c1ccccc1 (stereo in doubt; 6b) | 0.0079 | 0.003 | 
CC(O)(CCN1CCC(Cc2ccccc2)CC1)c1ccc2cc(O)ccc2c1 (single isomer, unassigned; (-)) | 0.905 | 0.062 | 
CC(O)(CCN1CCC(Cc2ccccc2)CC1)c1ccc2cc(O)ccc2c1 (stereo in doubt; 9a) | 0.068 | 0.07 | 
CC(CCN1CCC(Cc2ccccc2)CC1)c1ccc2cc(O)ccc2c1 (single isomer, unassigned; (+)) | 0.582 | 0.035 | 
COc1ccc(C)cc1NC(=O)OC1CC2CCCC(C1)N2CCCCCCCCCCN (stereo not given) |  |  | Ki [14]: 0.019 µM; Ki [15]: 0.133 µM
C/C(=C\CN1CCC(Cc2ccccc2)CC1)c1ccc2cc(O)ccc2c1 | 0.305 | 0.0096 | 

Reference: ChEMBL document CHEMBL3877244, “Synthesis and biological evaluation of new aryl-alkyl(alkenyl)-4-benzylpiperidines, novel Sigma Receptor (SR) modulators, as potential anticancer-agents” (Eur J Med Chem, 2016)
